According to ChEMBL document CHEMBL1649391, “A systematic protocol for the characterization of Hsp90 modulators” (Bioorg Med Chem, 2011):
The source made the active and inactive calls. No cut-off for these calls is given here.

Columns and labels:
[1] = biological target: Heat shock protein HSP 90-beta (Homo sapiens) (UniProt P08238); experiment: Inhibition of HSP90 in human MCF7 cells assessed as degradation of Hsp70 protein up to 50 uM after 48 hrs by Western blotting; format: cell-based
In short: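 MCF-7 cells were grown in DMEM/F-12 with nonessential amino acids, 2 mM glutamine, penicillin/streptomycin and 10% FBS at 37 °C and 5% CO2. Cells were seeded at 1×10⁶ per dish and left to attach overnight. They were then exposed to varying compound concentrations for 48 h, harvested, and Western blotted for Hsp90 client proteins and Hsp70.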

[2] = biological target: T1, Heat shock protein HSP 90 (Oryctolagus cuniculus) (UniProt P11500); experiment: Modulation proteolytic fingerprint of HSP90 in rabbit reticulocyte lysates at 10 uM after 5 mins by SDS-PAGE analysis in presence of 125 ug/ml of trypsin
T1 sequence (whole entry): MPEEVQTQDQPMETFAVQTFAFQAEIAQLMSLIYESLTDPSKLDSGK
In short: (§1)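 TnT rabbit reticulocyte lysate (50% v/v) with an ATP-regenerating system (10 mM creatine phosphate, 20 units/mL creatine phosphokinase) and 75 mM KCl. Drug or vehicle was added for 5 min at 37 °C, then the mix was chilled. TPCK-trypsin (0, 50 or 125 μg/ml) was added on ice for 6 min. Reactions were stopped by boiling in SDS sample buffer, then run on SDS-PAGE and Western blotted with antibodies to the Hsp90 N-terminus and C-terminus.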

LNCaP [3] = experiment: Antiproliferative activity against human LNCAP cells; format: functional, cell-based
[4] = biological target: T1, Heat shock protein HSP 90 (Oryctolagus cuniculus); experiment: Modulation proteolytic fingerprint of HSP90 in rabbit reticulocyte lysates at 20 uM after 5 mins by SDS-PAGE analysis in presence of 125 ug/ml of trypsin; in short: as §1
[5] = biological target: Heat shock protein HSP 90-beta (Homo sapiens) (UniProt P08238); experiment: Inhibition of HSP90 binding to Cdc37 in human SKBR-3 cells by Western blotting; format: cell-based
In short: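 SKBr-3 cells were treated for 24 h at 0–10 μM. Cells were lysed in NP-40/molybdate Tris buffer pH 7.4 for 2 h at 4 °C, then centrifuged. Lysate protein (500 μg) was immunoprecipitated with anti-Hsp90 for 2 h, then with protein G agarose overnight at 4 °C. Washed precipitates were immunoblotted for Hsp90 and Cdc37.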

[6] = biological target: Heat shock protein HSP 90-beta (Homo sapiens) (UniProt P08238); experiment: Displacement of geldanamycin bound sepharose from HSP90 after 5 mins by affinity chromatography analysis
In short: (§2)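 Lysate with the ATP-regenerating mix was preincubated for 5 min at 37 °C, then loaded onto novobiocin-epoxy-sepharose or onto geldanamycin-derivatized AffiGel beads blocked with BSA. Columns were washed with 20 volumes of buffer containing 0.15 M NaCl. Bound Hsp90 was eluted with a linear 0–5 mM compound gradient in the dark at 4 °C. Eluates were run on 12.5% SDS-PAGE and immunoblotted for Hsp90.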

[7] = biological target: Heat shock protein HSP 90-alpha (Homo sapiens) (UniProt P07900); experiment: Inhibition of human HSP90alpha expressed in yeast PP30 cells co-expressing HSF-lacZ reporter assessed as inhibition of heat stress-induced response at 100 uM after 3 hrs; format: cell-based
In short: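 Yeast PP30 carrying human Hsp90α as its sole Hsp90 was transformed with a 3×HSE-lacZ reporter and grown at 30 °C in uracil-dropout 2% glucose medium to 2–3×10⁶ cells/ml. Cells were treated with compound, then heat-shocked for 1 h at 39 °C. In lysates, β-galactosidase was read with ONPG in buffer Z pH 7.0 at 30 °C, stopped with Na2CO3, read at OD420 and normalized to protein.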

[8] = biological target: Heat shock protein HSP 90-beta (Homo sapiens) (UniProt P08238); experiment: Displacement of novobiocin bound sepharose from HSP90 after 5 mins by affinity chromatography analysis; in short: as §2
[9] = Ratio of compound IC50 to KU135 IC50 for human LNCaP-LN3 cells; format: functional
LNCaP [10] = experiment: Ratio of compound IC50 to KU135 IC50 for human LNCAP cells; format: functional

Heat shock protein HSP 90-beta (Homo sapiens), sequence (P08238 whole entry): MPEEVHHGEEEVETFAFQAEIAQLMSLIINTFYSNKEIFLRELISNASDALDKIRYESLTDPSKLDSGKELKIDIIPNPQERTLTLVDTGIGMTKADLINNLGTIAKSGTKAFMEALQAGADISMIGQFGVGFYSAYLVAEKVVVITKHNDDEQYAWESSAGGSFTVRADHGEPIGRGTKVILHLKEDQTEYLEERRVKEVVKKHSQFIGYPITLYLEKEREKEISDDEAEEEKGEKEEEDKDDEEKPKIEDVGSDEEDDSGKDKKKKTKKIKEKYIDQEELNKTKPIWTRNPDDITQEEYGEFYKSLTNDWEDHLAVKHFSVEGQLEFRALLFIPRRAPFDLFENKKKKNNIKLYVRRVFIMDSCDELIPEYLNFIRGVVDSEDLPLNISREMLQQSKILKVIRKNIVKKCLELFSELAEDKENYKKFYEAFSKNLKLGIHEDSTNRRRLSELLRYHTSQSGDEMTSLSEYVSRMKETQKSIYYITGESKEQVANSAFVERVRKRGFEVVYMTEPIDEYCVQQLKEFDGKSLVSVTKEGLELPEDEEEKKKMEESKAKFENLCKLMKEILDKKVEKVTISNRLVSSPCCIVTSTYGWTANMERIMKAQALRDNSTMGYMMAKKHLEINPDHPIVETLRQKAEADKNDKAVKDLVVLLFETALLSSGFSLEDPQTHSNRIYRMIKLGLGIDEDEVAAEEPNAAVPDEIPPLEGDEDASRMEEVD

| SMILES | Activity [1] | Activity [2] | Activity (LNCaP [3]) | Activity [4] | Activity [5] | Activity [6] | further results |
| --- | --- | --- | --- | --- | --- | --- | --- |
| CO[C@@H]1[C@@H](O)[C@@H](O)[C@H](Oc2ccc3cc(NC(=O)CCCCCCC(=O)Nc4cc5ccc(O[C@H]6OC(C)(C)[C@@H](OC)[C@H](O)[C@@H]6O)cc5oc4=O)c(=O)oc3c2C)OC1(C)C | inactive | Active |  |  |  |  |  |
| O=C(O)CCc1nn(Cc2ccc(Cl)cc2Cl)c2cc(C(F)(F)F)ccc12 | inactive |  | inactive | Active | Dose-dependent effect | Active |  |
| CC(=O)O[C@@H]1C[C@H]2C(C)(C)C(=O)C=C[C@]2(C)[C@H]2CC[C@@]3(C)[C@H](c4ccoc4)OC(=O)[C@H]4O[C@]43[C@@]21C | inactive |  | inactive | Active | Dose-dependent effect | Active |  |
| COc1cccc(-c2cc(C(=O)Nc3cc4ccc(O[C@@H]5OC(C)(C)[C@H](OC)[C@@H](O)[C@H]5O)c(OC)c4oc3=O)ccc2OC)c1 | inactive | Active | inactive |  |  |  |  |
| CO[C@@H]1[C@@H](O)[C@@H](O)[C@H](Oc2ccc3cc(NC(C)=O)c(=O)oc3c2C)OC1(C)C | inactive | Active |  |  |  |  |  |
| CO[C@@H]1[C@@H](O)[C@@H](O)[C@H](Oc2ccc3cc(NC(C)=O)c(=O)oc3c2)OC1(C)C | inactive | Active |  |  |  |  |  |
| CC1=C(O)C(=O)C=C2C1=CC=C1[C@@]2(C)CC[C@@]2(C)[C@@H]3C[C@](C)(C(=O)O)CC[C@]3(C)CC[C@]12C | inactive |  | inactive | Active | Dose-dependent effect | Active |  |
| CO[C@@H]1[C@@H](OC(=O)c2ccc(C)[nH]2)[C@@H](O)[C@@H](Oc2ccc3c(O)c(NC(=O)c4c[nH]c(C(=O)Nc5c(O)c6ccc(O[C@H]7OC(C)(C)[C@H](OC)[C@@H](OC(=O)c8ccc(C)[nH]8)[C@H]7O)c(C)c6oc5=O)c4C)c(=O)oc3c2C)OC1(C)C | inactive | Active | inactive |  |  |  |  |
| CO[C@@H]1[C@@H](OC(N)=O)[C@@H](O)[C@H](Oc2ccc3c(O)c(NC(=O)c4ccc(O)c(CC=C(C)C)c4)c(=O)oc3c2C)OC1(C)C [NOVOBIOCIN] | inactive | Active |  |  |  |  | IC50 (LNCaP [3]): 420 nM; Activity [7]: Active; Activity [8]: inactive |
| COc1cccc(-c2cc(C(=O)Nc3cc4cc(OC)c(OC(C)=O)c(C)c4oc3=O)ccc2OC)c1 | inactive | Active |  |  |  |  | Activity [7]: Active; Ratio IC50 [9]: 1000; Ratio IC50 (LNCaP [10]): 1000 |
